Measurements as given in ChEMBL document CHEMBL1126717 (J Med Chem, 1993).

Key:
Format in all cases: cell-based
[1] = molecular target: T1, Polyunsaturated fatty acid 5-lipoxygenase (Rattus norvegicus) (UniProt P12527); test: Inhibition of LTB4 in whole cell 5-lipoxygenase assay in an intact rat basophilic leukemia (RBL-1) cell line at 16 uM
T1 sequence (whole entry): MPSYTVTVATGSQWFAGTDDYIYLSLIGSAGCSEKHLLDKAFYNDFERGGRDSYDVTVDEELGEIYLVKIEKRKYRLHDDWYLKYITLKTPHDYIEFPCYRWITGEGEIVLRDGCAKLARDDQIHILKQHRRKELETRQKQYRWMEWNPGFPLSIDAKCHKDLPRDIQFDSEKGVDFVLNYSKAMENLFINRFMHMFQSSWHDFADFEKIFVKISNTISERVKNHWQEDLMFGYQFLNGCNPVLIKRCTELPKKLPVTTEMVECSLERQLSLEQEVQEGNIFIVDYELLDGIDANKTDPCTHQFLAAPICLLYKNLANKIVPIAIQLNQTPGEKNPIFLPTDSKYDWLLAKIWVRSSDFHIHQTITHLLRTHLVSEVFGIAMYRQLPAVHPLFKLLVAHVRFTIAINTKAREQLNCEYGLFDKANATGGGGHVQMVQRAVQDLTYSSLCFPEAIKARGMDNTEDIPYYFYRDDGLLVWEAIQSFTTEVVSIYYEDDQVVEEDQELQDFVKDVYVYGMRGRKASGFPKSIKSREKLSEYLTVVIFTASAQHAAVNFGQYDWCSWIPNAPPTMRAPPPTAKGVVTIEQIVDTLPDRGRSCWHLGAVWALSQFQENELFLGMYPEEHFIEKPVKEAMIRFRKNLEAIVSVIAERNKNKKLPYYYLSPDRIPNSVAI
Outline: (§1)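 RBL-1 cells grown at 37 °C in suspension in MEM with 12% FBS under 5% CO₂. Washed in cold PBS pH 7.4 and resuspended at 2 × 10⁶ cells/mL in PBS with 1.0 mM calcium. Preincubated with test agent in 1% DMSO for 10 min at room temperature, then stimulated with A23187 (5 μM) for 7 min at 37 °C. LTB₄ in the supernatant measured by RIA. Percent inhibition taken against vehicle; IC₅₀ by linear regression on log concentration.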

[2] = molecular target: T2, Cyclooxygenase (Rattus norvegicus) (UniProt P35355+Q63921); test: Inhibition of PGF2-alpha formation in Prostaglandin G/H synthase assay in an intact rat basophilic leukemia (RBL-1) cell line at 16 uM
Outline: (§2)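 RBL-1 suspension cultures (MEM, 12% FBS, 37 °C, 5% CO₂) were washed in PBS and held at 2 × 10⁶ cells/mL in PBS containing 1.0 mM Ca. Cells were exposed to compound in 1% DMSO for 10 min at room temperature, then to 5 μM A23187 for 7 min at 37 °C, and chilled on ice to stop. PGF₂α in the supernatant was measured by RIA. Percent inhibition was calculated relative to vehicle-treated cells.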

Cyclooxygenase = molecular target: T3, Cyclooxygenase (Rattus norvegicus, UniProt P35355+Q63921); test: Inhibition of Prostaglandin G/H synthase mediated PGF2-alpha formation in rat basophilic leukemia (RBL-1) cells
T3 sequence (P35355 whole entry): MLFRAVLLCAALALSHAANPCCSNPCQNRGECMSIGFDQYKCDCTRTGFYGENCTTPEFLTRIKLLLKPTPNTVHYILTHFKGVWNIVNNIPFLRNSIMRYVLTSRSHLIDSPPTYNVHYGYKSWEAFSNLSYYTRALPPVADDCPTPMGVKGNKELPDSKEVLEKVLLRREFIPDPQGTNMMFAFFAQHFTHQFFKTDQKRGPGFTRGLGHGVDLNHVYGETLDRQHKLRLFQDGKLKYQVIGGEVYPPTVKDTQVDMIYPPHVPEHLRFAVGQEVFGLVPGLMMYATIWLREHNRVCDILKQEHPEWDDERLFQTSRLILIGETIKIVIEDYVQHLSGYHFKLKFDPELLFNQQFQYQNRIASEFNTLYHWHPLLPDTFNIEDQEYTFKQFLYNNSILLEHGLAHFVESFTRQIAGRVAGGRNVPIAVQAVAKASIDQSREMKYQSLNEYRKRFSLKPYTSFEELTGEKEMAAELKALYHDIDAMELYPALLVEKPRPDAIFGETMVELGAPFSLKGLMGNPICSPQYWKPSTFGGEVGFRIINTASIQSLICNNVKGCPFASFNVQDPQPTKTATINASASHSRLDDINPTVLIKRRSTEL
T3 sequence (Q63921 whole entry): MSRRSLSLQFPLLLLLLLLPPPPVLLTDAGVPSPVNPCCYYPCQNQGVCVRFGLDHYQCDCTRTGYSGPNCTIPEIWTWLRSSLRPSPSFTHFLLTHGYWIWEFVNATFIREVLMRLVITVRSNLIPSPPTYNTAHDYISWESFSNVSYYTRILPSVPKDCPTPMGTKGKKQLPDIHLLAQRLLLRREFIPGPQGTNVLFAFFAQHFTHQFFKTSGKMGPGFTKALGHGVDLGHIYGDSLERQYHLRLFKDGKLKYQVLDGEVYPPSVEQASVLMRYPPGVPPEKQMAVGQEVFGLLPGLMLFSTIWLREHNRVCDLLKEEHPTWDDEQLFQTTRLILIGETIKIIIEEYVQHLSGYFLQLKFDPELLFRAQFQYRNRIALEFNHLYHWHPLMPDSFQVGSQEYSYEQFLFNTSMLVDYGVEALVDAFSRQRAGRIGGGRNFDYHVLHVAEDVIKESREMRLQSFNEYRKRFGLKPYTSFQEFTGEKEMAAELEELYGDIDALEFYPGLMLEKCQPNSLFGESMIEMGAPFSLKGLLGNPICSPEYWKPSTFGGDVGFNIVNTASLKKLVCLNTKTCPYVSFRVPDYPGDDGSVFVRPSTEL

[3] = molecular target: T1, Polyunsaturated fatty acid 5-lipoxygenase (Rattus norvegicus); test: Inhibition of LTB4 in whole cell 5-lipoxygenase assay in an intact rat basophilic leukemia (RBL-1) cell line at 10 uM; outline: as §1
[4] = molecular target: T2, Cyclooxygenase (Rattus norvegicus); test: Inhibition of PGF2-alpha formation in Prostaglandin G/H synthase assay in an intact rat basophilic leukemia (RBL-1) cell line at 10 uM; outline: as §2
[5] = molecular target: T4, Polyunsaturated fatty acid 5-lipoxygenase (Rattus norvegicus, UniProt P12527); test: Inhibition 5-lipoxygenase mediated LTB4 formation in rat basophilic leukemia (RBL-1) cells
T4 sequence (P12527 whole entry): T1 sequence (whole entry)
Outline: as §1, with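 “Washed” for “RBL-1 cells grown at 37 °C in suspension in MEM with 12% FBS under 5% CO₂. Washed”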

[6] = molecular target: T1, Polyunsaturated fatty acid 5-lipoxygenase (Rattus norvegicus); test: Inhibition of LTB4 in whole cell 5-lipoxygenase assay in an intact rat basophilic leukemia (RBL-1) cell line; outline: as §1

In the case of `Cc1ccc(Cl)c(Nc2ccccc2-c2nnc(O)n2C)c1Cl`, the inhibition [1] is reported as less than 40% and the inhibition [2] is reported as less than 40%.
`Nc1nnc(-c2ccccc2Nc2cccc(C(F)(F)F)c2)s1` showed an IC50 (Cyclooxygenase) of 11 µM.
`FC(F)(F)c1cccc(Nc2ccccc2-c2n[nH]c(S)n2)c1` showed an inhibition [1] of less than 40%.
Work on `Cc1ccc(Cl)c(Nc2ccccc2-c2nnc(S)n2C)c1Cl` yielded an inhibition [1] of 86% and an inhibition [2] of less than 40%.
For `Cc1ccc(Cl)c(Nc2ccccc2-c2nnc(N)o2)c1Cl`, the inhibition [3] was 45% and the inhibition [4] was less than 40%.
`Cc1ccc(Cl)c(Nc2ccccc2-c2nnc(NC#N)o2)c1Cl` was tested, and the IC50 (Cyclooxygenase) was 0.25 µM.
`Cc1ccc(Cl)c(Nc2ccccc2-c2nnc(S)s2)c1Cl` was tested, and the IC50 (Cyclooxygenase) was 1.7 µM.
With `N#CNc1nnc(-c2ccccc2Nc2cccc(C(F)(F)F)c2)o1` the IC50 (Cyclooxygenase) was 1 µM.
Work on `Nc1nnc(-c2ccccc2Nc2cccc(C(F)(F)F)c2)o1` yielded an IC50 (Cyclooxygenase) of 7.1 µM.
`Cc1ccc(Cl)c(Nc2ccccc2-c2n[nH]c(S)n2)c1Cl` gave an inhibition [1] of less than 40% and an inhibition [2] of less than 40%.
`Cn1c(O)nnc1-c1ccccc1Nc1cccc(C(F)(F)F)c1` gave an inhibition [1] of less than 40% and an inhibition [2] of less than 40%.
`Cc1ccc(Cl)c(Nc2ccccc2-c2nnc(N)s2)c1Cl` gave an IC50 [5] of 0.69 µM and an IC50 (Cyclooxygenase) of 6.1 µM.
`Oc1n[nH]c(-c2ccccc2Nc2cccc(C(F)(F)F)c2)n1` showed an inhibition [3] of less than 40% and an inhibition [4] of less than 40%.
For `Cn1c(S)nnc1-c1ccccc1Nc1cccc(C(F)(F)F)c1`, the IC50 [5] was 12 µM and the IC50 (Cyclooxygenase) was 30 µM.
With `N#CNc1nnc(-c2ccccc2Nc2cccc(C(F)(F)F)c2)s1` the IC50 [5] was 1.7 µM and the IC50 (Cyclooxygenase) was 2.6 µM.
In the case of `Cc1ccc(Cl)c(Nc2ccccc2-c2nnc(NC#N)s2)c1Cl`, the IC50 [5] is reported as 0.29 µM and the IC50 (Cyclooxygenase) is reported as 1.9 µM.
`Oc1nnc(-c2ccccc2Nc2cccc(C(F)(F)F)c2)s1` gave an IC50 [6] of 7.4 µM.
